CHOP inhibitor – blocks CHOP induction under ER stress; CHO-K1 CHOP-promoter luciferase, tunicamycin-induced, 15-18 h; inhibition, % at 10 µM; 220,000 compounds, 3.8% hits;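 active = compounds that reduced the stress-induced luciferase reporter signal by more than about 70% of percent inhibition, limit read from the data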
UPR CHOP act – activators of apoptotic arm of unfolded protein response (CHOP). CHO-CHOP luciferase reporter, UPR activation, luminescence; percent of tunicamycin response over DMSO baseline. activation, % at 10 µM. 330,000 compounds, 0.34% hits;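 active = at 10 µM dose, activation of 40% or more, normalized to positive control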
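Assay system: CHO-CHOP cells, stable luciferase reporter of PERK-eIF2a-CHOP signalling / Buffer or medium: F12 plus 10% serum / Compound dosing: one dose, 10 µM in 0.5% DMSO / Times: 6 h compound treatment, 37 °C / Technique: luciferase luminescence / Read-out: % reporter activation, DMSO baseline versus tunicamycin full activation / Benchmarks: tunicamycin and DMSO controls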
XBP1 UPR activ – activators of adaptive arm of unfolded protein response (XBP1); activation, % at 20 µM; CHO-XBP1 luciferase reporter, IRE1-XBP1 UPR activation, luminescence; percent of tunicamycin response, DMSO as zero; 330,000 compounds, 0.33% hits; AID 463104;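 active = versus positive control, 20 µM dose yields 30% or more activation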
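incubation = overnight seeding at 37 °C, 6 h compound treatment at 37 °C | assay system = CHO-XBP1 cells stably carrying IRE1-XBP1-driven luciferase reporter | input = 1000 cells per well | detection = luciferase luminescence | dosing = single point, 20 µM final compound, 1% DMSO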
PvdQ inh – P. aeruginosa PvdQ acylase inhibition. purified PvdQ acylase, fluorescence plate reader. 340,000 compounds, 0.063% hits. AID 488965. inhibition, % at 10 µM; in the data active = inhibition above about 30%, passing the limit was not always enough
Each line names hits and unclear results; the compound was inactive in the other large screens. The full list was thinned out, with hits kept by preference.

O=C(NCCN1CCN(C(=O)c2ccc([N+](=O)[O-])cc2)CC1)C(=O)NCc1ccccc1	none (no result: CHOP inhibitor)
CCCCN(C(=O)c1ccc(C)c(S(=O)(=O)N2CCOCC2)c1)c1c(N)n(CCCC)c(=O)[nH]c1=O	none (no result: CHOP inhibitor)
CCCCOC(=O)c1ccc(NC(=O)/C=C/c2cccs2)cc1	CHOP inhibitor 74.8
COc1ccc(NC(=O)c2nc[nH]c2C(=O)N[C@@H](CC(C)C)C(=O)OC(C)(C)C)cc1	CHOP inhibitor 76
CCOc1ccc(NC(=O)C2CCCN(S(=O)(=O)c3cccc4nsnc34)C2)cc1 (stereo not given)	CHOP inhibitor 73.7
COC(=O)CCSc1cc(NCCOC(C)=O)c([N+](=O)[O-])c2nonc12	none
O=C(CSc1nnc(-c2ccc(Br)cc2)o1)Nc1cccc2ccccc12	CHOP inhibitor 70
O=C(Oc1ccc(Br)cc1C(=S)N1CCOCC1)c1ccc(F)cc1	none (no result: CHOP inhibitor)
O/N=C/c1cc(Br)cs1	none
Cc1nnc(SCC(=O)Nc2ccc(-c3nc4ccccc4s3)cc2)s1	CHOP inhibitor 85.9 (no result: UPR CHOP act, XBP1 UPR activ)
COc1ccc(C2CC(c3ccccc3)=NN2S(=O)(=O)c2ccccc2)cc1 (stereo not given)	none
COc1ccc(C(=O)N(C)c2ccccc2C(=O)NCCc2ccccc2)cc1	none (no result: CHOP inhibitor)
COC(=O)/C=c1/s/c(=C(/C#N)C(=O)N2CCCCC2)n(-c2ccccc2)c1=O	none
Cc1oc(C)c2c(=O)ccc3c(c12)OC(N)=C(C#N)C3c1ccccc1Cl (stereo not given)	CHOP inhibitor 81
CN1/C(=C\C(=O)Nc2ccc(Cl)cc2)C(C)(C)c2ccccc21	none
O=C(Nc1ccccn1)c1cc2ccccc2cc1O	none (no result: CHOP inhibitor)
CC1(C)CC(=O)c2cnc(N3CCN(c4ccccc4)CC3)nc2C1	CHOP inhibitor 86.5
COC(=O)c1ccccc1NC(=O)CCCn1nc([N+](=O)[O-])cc1C	none
Cc1nn2c(N3CCOCC3)c3c(nc2c1-c1ccccc1)CCCC3	CHOP inhibitor 72
NC(=O)CNC(=O)c1ccc(Cl)cc1	none
Cc1nnc(SCC(=O)Nc2ccccc2NC(=O)CSc2nnc(C)s2)s1	none
Cc1cc(C(F)(F)F)c(C#N)c(N2CCOCC2)n1	none
CCSc1nnc(NC(=O)NC(CC)(C(F)(F)F)C(F)(F)F)s1	CHOP inhibitor 90
O=C1c2ccccc2C(=O)C12OC(c1ccccc1)C1(C(=O)c3ccccc3C1=O)C2c1ccc([N+](=O)[O-])cc1 (stereo not given)	none
Cc1nc(-c2ccc(F)cc2)c(CC(=O)N(C)CC(=O)Nc2ccc(Cl)c(C(F)(F)F)c2)s1	none (no result: CHOP inhibitor, UPR CHOP act, XBP1 UPR activ)
CC(C)c1ccc(NC(=O)c2cccc(Br)c2)cc1	CHOP inhibitor 84.3
Nc1ccccc1C(=O)NCc1ccc(Cl)cc1	none
CCOc1ccc(N=Nc2c(=O)[nH]n3c(=O)c4c([nH]c23)CCCC4)cc1	CHOP inhibitor 87
O=C(COc1ccc(S(=O)(=O)N2CCCC2)cc1Cl)NCc1cccnc1	none (no result: CHOP inhibitor)
Nc1nc(SCc2ccc(Cl)cc2Cl)n[nH]1	none
N#Cc1ccc(C(=O)OCCCc2cc3ccccc3c(=O)o2)cc1	none (no result: CHOP inhibitor)
O=c1[nH]cnc2c1ncn2-c1ccc(N(CCO)CCO)cc1	none (no result: CHOP inhibitor, UPR CHOP act, XBP1 UPR activ)
NS(=O)(=O)c1ccc(N2N=C(c3ccccc3)CC2c2cccc(Br)c2)cc1 (stereo not given)	none (no result: CHOP inhibitor)
COc1ccc(C2(c3ccc(OC)cc3)NC(=O)N(CC(=O)NC3CCS(=O)(=O)C3)C2=O)cc1 (stereo not given)	none (no result: CHOP inhibitor)
CCOC(=O)c1c(CN2CCN(c3ccccc3)CC2)oc2ccc(O)cc12	CHOP inhibitor 81.0
Cc1occc(=O)c1OC(=O)Nc1ccc(Cl)c(Cl)c1	CHOP inhibitor 96 (no result: UPR CHOP act, XBP1 UPR activ)
CC1(C)Cc2c(ccc3ccccc23)/C(=C/C#N)N1	CHOP inhibitor 71.4
Cc1nsc(Nc2ccccc2)c1C#N	none
COc1ccc(NC(=O)c2sc3nc(N4CCOCC4)c4c(c3c2N)CC(C)(C)OC4)cc1	none (no result: CHOP inhibitor)
CSc1ccccc1NC(=O)CSCc1ccc(Br)cc1	none
CC1=CC(C)(C)N2C(=O)C3(C(C#N)=C(N)Oc4cc(O)ccc43)c3c(C)c(C)cc1c32 (stereo not given)	CHOP inhibitor 95.8
O=C(NC1CCCC1)C(c1ccncc1)N(CCCN1CCOCC1)C(=O)c1ccc(-c2ccccc2)[nH]1 (stereo not given)	none
O=S(=O)(Cc1ccccc1)N1CCN(c2ncccn2)CC1	none (no result: CHOP inhibitor)
CC(=O)c1ccc(OCCCC(=O)Nc2cc(S(=O)(=O)N3CCCCC3)ccc2C)cc1	none (no result: CHOP inhibitor)
CCC(=O)NC(Nc1sc2c(c1C(=O)OC)CCC2)C(Cl)(Cl)Cl (stereo not given)	none
Cc1ccc2nc(SCC(=O)N3c4ccccc4CC3C)c(C)cc2c1 (stereo not given)	CHOP inhibitor 78
Cc1ccc(C)c(OCC(=O)N/N=C/c2c(C)nn(-c3ccccc3)c2Cl)c1	CHOP inhibitor 83.0 (no result: PvdQ inh)
FC(F)(F)c1cccc(-c2nc3nc(Cl)c(Cl)nc3[nH]2)c1	CHOP inhibitor 74
CCOc1cc(CNCCc2ccc(S(N)(=O)=O)cc2)cc(Cl)c1OCc1ccccc1	CHOP inhibitor 70.3
COc1cc(C(=O)NNC(=O)c2cccc(Cl)c2)ccc1OCC(=O)N1CCOCC1	none (no result: CHOP inhibitor)
Cc1[nH]c2ccccc2c1C(=O)C(=O)N1CCN(C)CC1	none
Cc1cccc(C)c1NC(=O)c1cccc2c1-c1ccccc1C2=O	CHOP inhibitor 78.4
O=C(OCC(=O)c1c[nH]c2ccccc12)c1cc2ccccc2cc1O	CHOP inhibitor 72.6
O=C(C#Cc1ccccc1)c1ccco1	none (no result: CHOP inhibitor)
COc1ccc(NS(=O)(=O)c2ccc(C(=O)N3CCC(C)CC3)cc2)cc1	none (no result: CHOP inhibitor)
O=C(NC1CCCCC1)C(c1ccc(F)cc1)N(Cc1cccs1)C(=O)CN1C(=O)c2ccccc2S1(=O)=O (stereo not given)	CHOP inhibitor 91
O=[N+]([O-])c1ccc(Oc2ccc(F)cc2)c2ccncc12	CHOP inhibitor 77.0
Cc1ccc(S(=O)(=O)NCC(=O)Nc2ccc(C(F)(F)F)cc2)cc1	CHOP inhibitor 92
CC(C)Cn1cc(C(=O)NCc2cccs2)c2c3ccccc3n(C)c2c1=O	CHOP inhibitor 94
COc1cc(NC(=O)c2cc3sccc3n2C)cc(OC)c1	CHOP inhibitor 75
CCOC(=O)C1=C(N)Oc2cc(O)ccc2C1c1ccc([N+](=O)[O-])cc1 (stereo not given)	CHOP inhibitor 94
COC(=O)c1c(NC(=O)COC(=O)c2ccc(C)s2)sc2c1CCCCC2	CHOP inhibitor 72
O=C(N/N=C1/C(=O)c2cccc3cccc1c23)c1ccc(Cl)cc1	CHOP inhibitor 72
CC1CCc2nc(NC(=O)Nc3ccc4c(c3)OCO4)sc2C1 (stereo not given)	CHOP inhibitor 84.2
C=CCN(CC=C)CCOc1cccc(Oc2ccccc2)c1	CHOP inhibitor 87.0
Cc1ccc(C2=NN(C(=O)CCC(=O)O)C(c3cccs3)C2)cc1 (stereo not given)	none

Bioassay records deposited in PubChem BioAssay by several laboratories.
